pEC50: −log10 of the molar value. In brackets after ≈: the same amount, converted by molar mass.
What was measured:
THP-1 [1] = assay: Antiinflammatory activity in human THP1 cells assessed as inhibition of LPS-induced TNFalpha production at 10 uM treated 30 mins before LPS challenge measured after 4 hrs by ELISA; assay type: functional
[2] = target: MAP kinase-activated protein kinase 2 (Homo sapiens, UniProt P49137); assay: Inhibition of MK2 pretreated for 30 mins before substrate addition measured after 2 hrs by IMAP assay
Chain of MAP kinase-activated protein kinase 2 (P49137 whole entry): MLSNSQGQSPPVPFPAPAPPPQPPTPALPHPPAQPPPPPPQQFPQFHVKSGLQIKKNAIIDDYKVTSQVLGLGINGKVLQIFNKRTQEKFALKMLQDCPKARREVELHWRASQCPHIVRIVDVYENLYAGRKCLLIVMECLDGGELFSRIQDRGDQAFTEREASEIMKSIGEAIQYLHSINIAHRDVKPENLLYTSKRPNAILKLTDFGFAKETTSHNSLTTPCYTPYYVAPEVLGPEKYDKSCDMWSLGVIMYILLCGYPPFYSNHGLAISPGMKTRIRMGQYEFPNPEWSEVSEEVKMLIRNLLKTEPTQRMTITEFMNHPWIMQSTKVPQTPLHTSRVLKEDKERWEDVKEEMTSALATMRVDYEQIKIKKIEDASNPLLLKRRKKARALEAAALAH

[3] = Kinetic solubility of the compound at pH 7.4; assay type: physicochemical; settings: buffer
[4] = Permeability across human Caco2 cells; assay type: ADME, cell-based; settings: Caco-2, read-out: permeability
[5] = Half life in human liver microsomes; assay type: ADME, Microsome
[6] = Plasma protein binding in plasma; assay type: ADME, cell-free; settings: read-out: PPB (converted)
[7] = Half life in rat liver microsomes; assay type: ADME, Microsome
[8] = Permeability of the compound by PAMPA; assay type: ADME; settings: read-out: permeability
Rattus norvegicus [9] = assay: Antiinflammatory activity in rat assessed as inhibition of LPS-induced TNFalpha production in serum at 10 mg/kg, sc administered 1 hr before LPS challenge measured after 1.5 hrs by ELISA
Rattus norvegicus [10] = assay: Antiinflammatory activity in rat assessed as inhibition of LPS-induced TNFalpha production in serum at 12.5 mg/kg, iv administered 1 hr before LPS challenge measured after 1.5 hrs by ELISA
THP-1 [11] = assay: Antiinflammatory activity in human THP1 cells assessed as inhibition of LPS-induced TNFalpha production treated 30 mins before LPS challenge measured after 4 hrs by ELISA; assay type: functional, cell-based
Method in brief: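 THP1 cells seeded at 1.5 × 10^5 per well in DMEM F12 and rested ≥18 h at 37 °C, 5–7% CO2, humidified. Compounds added in DMSO (0.1% final) for 30 min, then LPS added. After 4 h at 37 °C, TNFα in the culture medium was quantified by ELISA. EC50 from duplicates per dilution.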

[12] = AUC in rat at 10 umol/kg, sc; assay type: ADME, organism-based; settings: plasma
Method in brief: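 Rat PK after subcutaneous dosing at 10 µmol/kg; exposure expressed as AUC.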

[13] = AUC in rat at 10 umol/kg, po; assay type: ADME, organism-based; settings: plasma
Method in brief: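 Rat PK after oral dosing at 10 µmol/kg; exposure expressed as AUC.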

PBMC = assay: Antiinflammatory activity in human PBMC cells assessed as inhibition of LPS-induced TNFalpha production treated 30 mins before LPS challenge measured after 4 hrs by ELISA; assay type: functional, cell-based
[14] = AUC in rat at 4 umol/kg, iv; assay type: ADME, organism-based; settings: plasma
Rattus norvegicus [15] = assay: Antiinflammatory activity in rat assessed as inhibition of LPS-induced TNFalpha production in serum at 30 mg/kg, sc administered 1 hr before LPS challenge measured after 1.5 hrs by ELISA
Rattus norvegicus [16] = assay: Antiinflammatory activity in sc dosed rat assessed as inhibition of LPS-induced TNFalpha production in serum administered 1 hr before LPS challenge measured after 1.5 hrs by ELISA

Row | SMILES | pEC50 [2] | solubility kinetic [3] | half-life [5] | fraction unbound [6] | half-life [7] | inhibition at 10 µM (THP-1 [1]) | other results
1 | O=C1NCC2(CCCC2)c2[nH]c(-c3ccnc(-c4cnc5ccccc5c4)n3)cc21 | 6.63 | – | – | – | – | 50% | –
2 | O=C1NCCc2[nH]c(-c3ccnc(-c4cnc5ccccc5c4)c3)cc21 | – | – | 35 min | 0.003 | 40 min | 38% | Papp [4]: 0.5 ×10⁻⁶ cm/s; Papp [8]: 0.6 ×10⁻⁶ cm/s
3 | O=C1NCC2(CCNCC2)c2[nH]c(-c3ccnc(-c4ccc5c(c4)OCO5)n3)cc21 | – | 37 µg/mL (≈ 91.7 µM) | 91 min | 0.03 | > 120 min | – | inhibition in vivo at 10 mg/kg (Rattus norvegicus [9]): 54%; inhibition in vivo at 12.5 mg/kg (Rattus norvegicus [10]): 92%; pEC50 (THP-1 [11]): 6.01; AUC [12]: 2.71 µM·h; AUC [13]: 0.016 µM·h; pEC50 (PBMC): 6.59; AUC [14]: 1.26 µM·h; inhibition in vivo at 30 mg/kg (Rattus norvegicus [15]): 85%; inhibition (Rattus norvegicus [16]): Dose-dependent effect
4 | O=C1NCC2(CCNCC2)c2[nH]c(-c3ccnc(-c4cnc5ccccc5c4)n3)cc21 | 8.22 | 23 µg/mL (≈ 56 µM) | – | – | – | – | –

Further lines, with some results ahead:

Row | pEC50 [2] | solubility kinetic [3] | half-life [5] | fraction unbound [6] | half-life [7] | SMILES | inhibition at 10 µM (THP-1 [1]) | other results
5 | 7.55 | 33 µg/mL (≈ 91.8 µM) | – | – | – | NCCn1nc(-c2ccnc(-c3cnc4ccccc4c3)c2)cc1C(=O)O | 7% | –
6 | 6.82 | – | – | – | – | NCC1CNC(=O)c2cc(-c3ccnc(-c4cnc5ccccc5c4)c3)nn21 (configuration not stated) | – | –

— ChEMBL document CHEMBL1777729, “Structure-based lead identification of ATP-competitive MK2 inhibitors” (Bioorg Med Chem Lett, 2011)
